Laboratory results taken from the RNAGym collection of RNA variant scans (doi:10.1126/science.aae0568).
Fewer inactive variants are shown than the library holds.

B1: tRNA (parent)
chain: GUUCCGUUGGCGUAAUGGUAACGCGUCUCCCUCCUAAGGAGAAGACUGCGGGUUCGAGUCCCGUACGGAACG

Variants of: B1
Assay: yeast fitness relative to wild type (ratio to wild type); higher = fitter; tRNA-Arg(CCU), competitive growth, 37 C, YPD
Summary of the method: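 Variants of the tRNA-Arg(CCU) gene, chemically synthesised with a 3% per-site mutation rate at 69 sites, were placed at the native genomic locus in Saccharomyces cerevisiae. The pooled strains were competed in YPD at 37°C for 24 hours in six parallel replicates. Gene amplicons from the start population and from each end population were read by 100-nucleotide paired-end sequencing. Darwinian fitness relative to wild type came from changes in genotype frequencies; genotypes needed ≥ 100 starting reads, and estimates < 0.5 were set to 0.5.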

Variant | yeast fitness
GUUCCGUGGGCGUAUUGGUCACGCGUCUCCCUCCUAAGGAGAAGACUGCGGGUUCGAGUCCCGUACGGCACG [U8G A15U A20C A69C] | ≤ 0.5
GUUCCGUCGGCGUAAUGGUAACGCGUCUCCCUCCUAAGGAGAAGACUGCAGGUUCGAGUCCCGUACGGUACG [U8C G50A A69U] | 0.804
GUUCCGUCGGCGUAAUGGUAACGCGGCUCCCUCCUAAGGAGCAGACUGCGGGUUCGAGUCCCGUACGGAACG [U8C U26G A42C] | 0.703
GUUCCGUCGGCGUAAUGGUAACGCGUCACCCUCCUAAGGAGAAGACUGCGGGUUCGAGUCCCGUACGGAACG [U8C U28A] | 0.901
GUUCCGUGGGCGUAAUGGUAACGCGUCUCCCUCCUAAGGAGACGACUGCGGGUUCGAGUCUCGUACGGAACG [U8G A43C C61U] | ≤ 0.5
GUUCCGUCGGCGUAAUGGUAACGCGUCUCCCUCCUAAGGAGAAGACUGCGGGUGCGAGUCCCGAACGGAACG [U8C U54G U64A] | 0.543
GUUCCGUGGGCGUUACGGUAACGCGUCUCCCUCCUAAGGUGAAGACUCCGGGUUCGAGUCCCGUACGGAACG [U8G A14U U16C A40U G48C] | ≤ 0.5
GUUCCGUGGGCGUAAUGGUAACGCGUCUCCCUCCUAAGGAGAAGACUGCGGGUUCGAGUCCCGUACGGAACG [U8G] | 0.711
GUUCCGUCGGCGCAAUGGUAACGCGUCUCCCUCCUAAGGAGAAGACCGCGGGUUCGAGUCCCGUGCGGAACG [U8C U13C U47C A65G] | ≤ 0.5
GUUCCGUCGGCGUAAUGGUAACGCGUCUCCCUCCUAAGGAGAAGACCGCGGGUUCGAGUCCCGUACGGCACG [U8C U47C A69C] | 0.714
GUUCCGUCGGCGUAAUGGUAACGCGUCUCCCCCCUAAGGAGAAGAGUGCGGGUUCGAGUCCCGUACCGAACG [U8C U32C C46G G67C] | ≤ 0.5
GUUCCGUGGGCGUGAUGGUAGCGCGUAUCCCUCCAAAGGAGAAGACUGCGGGUUCGAGUCCAGUCCGGAACG [U8G A14G A21G C27A U35A C62A A65C] | ≤ 0.5
GUUCCGUGGGCGUAAUGGUAGCACGUCUCCCUCCUAAGGAGAAGACUGCGGGUUCGAGUCCCGCACGGAACG [U8G A21G G23A U64C] | ≤ 0.5
GUUCCGUGGGCGUAAUGGUAACGCGUCUCCCUCCUAAGGAGACGACUGCGAGUUCGAGUCCCGUACGGAACG [U8G A43C G51A] | ≤ 0.5
GUUCCGUCGGCGUAAUGGUAACGCGUCUCCCUCCUAAGGAGAAGACUGCGGGUUCGAGUCCCGUACCGAACG [U8C G67C] | 0.953
GUUCCGUCGGCGUAAUGGUAACGCGUCUCCCUCCUAAGGAGAAGACUGCGGGUUCGAGUCCCGUACAGAACG [U8C G67A] | 0.85
GUUCCGUGGGCGUAAUGGUACCGCGUCUCCCUCCUAAGGAGAAGACUGCAGGUUCAAGUCCCGUACGGAACG [U8G A21C G50A G56A] | ≤ 0.5
GUUCCGUCGGCGUAAUGGUAACGCGUCUCCCUCCUAAGGAGAAGACUGCGCGUUCGACUCCCGUACGGAACG [U8C G51C G58C] | ≤ 0.5
GUUCCGUCGGCGUAAUGGAAACGCGUCUCCAUCCUAAGGACAAGGCUGCCGGUUCGAGUCCUGUACGGAACG [U8C U19A C31A G41C A45G G50C C62U] | ≤ 0.5

Variant | yeast fitness
GUUCCGUCGGCGUAAUGGAAACGCGUCUCCCUCCUAAGGCGAACACUCCGGGGUCGAGUCCCGUACGGAACG [U8C U19A A40C G44C G48C U53G] | ≤ 0.5
GUUCCGUCGGCGUAAUGGUAACGCGUCUCCCUCCUAAGGAGAAGACUGCGAGUUCGAGUCCAGUACGGAACG [U8C G51A C62A] | ≤ 0.5
GUUCCGUGGGCGUAAUGGUACCGCGUCUCCCUCCUAAGGAGAUGACUGCGGGUUCGAGACCCAUACGGAACG [U8G A21C A43U U59A G63A] | ≤ 0.5
GUUCCGUCGGCGUAAUGGUAACGCGUCUCCCUCCUAAGGAGAAGACUGCAGGUUCGAGUCCCGUACGGAACG [U8C G50A] | 0.773
GUUCCGUCGGCGAAAUGGUAAGGGGUCUCCCUCCUUAGGCGAAGACUGCGCGUUCGAGUCCCGUACGGAACG [U8C U13A C22G C24G A36U A40C G51C] | ≤ 0.5
GUUCCGUCGGCGUAACGGUAACGUGUCCCCCUCCUAAGGAGAAGACAGCGGGUUUGAGUCCCGUACGGAACG [U8C U16C C24U U28C U47A C55U] | ≤ 0.5
GUUCCGUCGGCGAAAUGGUAACGCGUCUCCCCCCUAAGGAGAAGACUGCGGGUUCGAGUCCCGUACGGUACG [U8C U13A U32C A69U] | 0.677
GUUCCGUCGGCGUAAUGGUAACGCGUCCCGGUCCUAAGGAGAAGACUGCGGGUUCGAGUCCCGUCCGGAACG [U8C U28C C30G C31G A65C] | ≤ 0.5
GUUCCGUCGGCGUAAUGGUAACGCGUCUCCCUCCUAAGGAGAAGACUCCGGGUUCGAGUCCCCUACGGACCG [U8C G48C G63C A70C] | ≤ 0.5
GUUCCGUCGGCGUAACGGUACCGCGUCUCCCUCCUAAGGAGAAGACUGAGGGUUCGAAUCCCGUAUGAAACG [U8C U16C A21C C49A G58A C66U G68A] | ≤ 0.5
GUUCCGUCGGCGUAAUGGUAACGCGUCACCCUCCUAGGGACAAGACUGCGGGUUCGAGUCCCGUACGGAACG [U8C U28A A37G G41C] | ≤ 0.5
GUUCCGUGGGCGUAAUGGUGACGCGUCUCCCUCCUAAGGAGAAGACUGCGGGUUCGAUUCCCGUGCAGAACG [U8G A20G G58U A65G G67A] | ≤ 0.5
GUUCCGUCGGCGUAAUGGUAACGCGCCUCCCUCCUAUGGAGAAGACUGCGGGUUCGGGUCCCGUACGGAACG [U8C U26C A37U A57G] | ≤ 0.5
GUUCCGUCGGCGUAAUGGUAACGCGUCUCCCCCCUAAGGAGAAAACUGCGGGUUCAAGUCCCGUACGGAACG [U8C U32C G44A G56A] | ≤ 0.5
GUUCCGUGGGCGUAAUGGUAACGCGUCUCCCUCCUAAGGAGAAGGCUGCGGGUUCGAGUCCCGUACGGAACG [U8G A45G] | 0.632
GUUCCGUGGGCGUAAUGGUAACGCGUCUCCCUCCUAAGGAGAAGCCUGCGGGUUCGAGUCCCGUACGGAACG [U8G A45C] | 0.537
GUUCCGUGGGCGUAAUGGUACCGCGUCUCCCUCCUAAGGAGAAGACUGCGGGUUCCAGUCCCGUACGGAACG [U8G A21C G56C] | 0.766
GUUCCGUCGGCGUAACGGUAACGCGUCUCCCUCCUAAGGAGAAGACUGCGGGUUCGAGUCGCGUACGGCACG [U8C U16C C61G A69C] | ≤ 0.5
GUUCCGUCGGCGUAAUGGUAACGCGUCGCCCUCCUAAGGAGAAGAGUGUGGGUUCGAGUCCCGUACGGCACG [U8C U28G C46G C49U A69C] | ≤ 0.5
